Laboratory results as given in ChEMBL document CHEMBL1944570, “Discovery of 4''-ether linked azithromycin-quinolone hybrid series: influence of the central linker on the antibacterial activity” (ACS Med Chem Lett, 2011).
≈ marks a conversion by molar mass, not a printed value.

Tests used:
Format in all cases: functional
Moraxella catarrhalis = experiment: Antibacterial activity against Moraxella catarrhalis by agar microdilution method
Outline: (§1)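 Agar microdilution MIC per NCCLS standards against strains from the Pliva Research Institute culture collection; values in µg/mL. Panel included erythromycin-susceptible strains and strains with inducible or constitutive MLS resistance.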

Streptococcus pyogenes [1] = experiment: Antibacterial activity against efflux mediated macrolide resistant Streptococcus pyogenes by agar microdilution method
Outline: (§2)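 MIC by agar microdilution following NCCLS standards; strains drawn from the PLIVA Research Institute culture collection. MIC reported in μg/mL.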

Staphylococcus aureus [2] = experiment: Antibacterial activity against erythromycin-susceptible Staphylococcus aureus by agar microdilution method; outline: as §1
Staphylococcus aureus [3] = experiment: Antibacterial activity against ciprofloxacin-resistant Staphylococcus aureus by agar microdilution method; outline: as §2
Streptococcus pneumoniae [4] = experiment: Antibacterial activity against constitutive MLS resistant Streptococcus pneumoniae by agar microdilution method; outline: as §2
Haemophilus influenzae = experiment: Antibacterial activity against Haemophilus influenzae B0529 by agar microdilution method; outline: as §1
Streptococcus pneumoniae [5] = experiment: Antibacterial activity against erythromycin-susceptible Streptococcus pneumoniae by agar microdilution method; outline: as §2
Staphylococcus aureus [6] = experiment: Antibacterial activity against efflux mediated macrolide resistant Staphylococcus aureus by agar microdilution method; outline: as §2
Streptococcus pyogenes [7] = experiment: Antibacterial activity against constitutive MLS resistant Streptococcus pyogenes by agar microdilution method; outline: as §2
Streptococcus pyogenes [8] = experiment: Antibacterial activity against Streptococcus pyogenes with inducible resistance to MLS by agar microdilution method; outline: as §2
Streptococcus pyogenes [9] = experiment: Antibacterial activity against erythromycin-susceptible Streptococcus pyogenes by agar microdilution method; outline: as §2
Staphylococcus aureus [10] = experiment: Antibacterial activity against constitutive MLS resistant Staphylococcus aureus by agar microdilution method; outline: as §2
Staphylococcus aureus [11] = experiment: Antibacterial activity against Staphylococcus aureus with inducible resistance to MLS by agar microdilution method; outline: as §2
Streptococcus pneumoniae [12] = experiment: Antibacterial activity against efflux mediated macrolide resistant Streptococcus pneumoniae by agar microdilution method; outline: as §2

| Structure (SMILES) | MIC (Moraxella catarrhalis) | MIC (Streptococcus pyogenes [1]) | MIC (Staphylococcus aureus [2]) | MIC (Staphylococcus aureus [3]) | MIC (Streptococcus pneumoniae [4]) | MIC (Haemophilus influenzae) | MIC (Streptococcus pneumoniae [5]) | MIC (Staphylococcus aureus [6]) | MIC (Streptococcus pyogenes [7]) | MIC (Streptococcus pyogenes [8]) | MIC (Streptococcus pyogenes [9]) | MIC (Staphylococcus aureus [10]) | MIC (Staphylococcus aureus [11]) | MIC (Streptococcus pneumoniae [12]) |
| --- | --- | --- | --- | --- | --- | --- | --- | --- | --- | --- | --- | --- | --- | --- |
| CCOC(=O)c1cn(CC)c2ccc(N3CCN(CCO[C@H]4[C@H](C)O[C@@H](O[C@H]5[C@H](C)[C@@H](O[C@@H]6O[C@H](C)C[C@H](N(C)C)[C@H]6O)[C@](C)(O)C[C@@H](C)CN(C)[C@H](C)[C@H]6OC(=O)O[C@]6(C)[C@@H](CC)OC(=O)[C@@H]5C)C[C@@]4(C)OC)CC3)cc2c1=O | 0.25 µg/mL (≈ 0.221 µM) | 16 µg/mL (≈ 14.2 µM) | 0.5 µg/mL (≈ 0.442 µM) | ≥ 64 µg/mL | 64 µg/mL (≈ 56.6 µM) | 1 µg/mL (≈ 0.885 µM) | ≤ 0.125 µg/mL | 8 µg/mL (≈ 7.08 µM) | 64 µg/mL (≈ 56.6 µM) | 1 µg/mL (≈ 0.885 µM) | ≤ 0.125 µg/mL | > 64 µg/mL | 64 µg/mL (≈ 56.6 µM) | – |
| CC[C@H]1OC(=O)[C@H](C)[C@@H](O[C@H]2C[C@@](C)(OC)[C@@H](OCCNCCNc3cc4c(cc3F)c(=O)c(C(=O)O)cn4C3CC3)[C@H](C)O2)[C@H](C)[C@@H](O[C@@H]2O[C@H](C)C[C@H](N(C)C)[C@H]2O)[C@](C)(O)C[C@@H](C)CN(C)[C@H](C)[C@@H](O)[C@]1(C)O | 1 µg/mL (≈ 0.926 µM) | 1 µg/mL (≈ 0.926 µM) | 2 µg/mL (≈ 1.85 µM) | ≥ 64 µg/mL | 32 µg/mL (≈ 29.6 µM) | 4 µg/mL (≈ 3.7 µM) | ≤ 0.125 µg/mL | 2 µg/mL (≈ 1.85 µM) | 1 µg/mL (≈ 0.926 µM) | – | ≤ 0.125 µg/mL | 64 µg/mL (≈ 59.2 µM) | 64 µg/mL (≈ 59.2 µM) | – |
| CC[C@H]1OC(=O)[C@H](C)[C@@H](O[C@H]2C[C@@](C)(OC)[C@@H](OCCNCCOCCOCCNc3cc4c(=O)c(C(=O)O)cn(C5CC5)c4cc3Cl)[C@H](C)O2)[C@H](C)[C@@H](O[C@@H]2O[C@H](C)C[C@H](N(C)C)[C@H]2O)[C@](C)(O)C[C@@H](C)CN(C)[C@H](C)[C@@H](O)[C@]1(C)O | 1 µg/mL (≈ 0.844 µM) | 2 µg/mL (≈ 1.69 µM) | 4 µg/mL (≈ 3.38 µM) | ≥ 64 µg/mL | 64 µg/mL (≈ 54 µM) | 4 µg/mL (≈ 3.38 µM) | ≤ 0.125 µg/mL | 1 µg/mL (≈ 0.844 µM) | 2 µg/mL (≈ 1.69 µM) | – | ≤ 0.125 µg/mL | 32 µg/mL (≈ 27 µM) | 64 µg/mL (≈ 54 µM) | – |
| CC[C@H]1OC(=O)[C@H](C)[C@@H](O[C@H]2C[C@@](C)(OC)[C@@H](OCCNCCNc3cc4c(cc3F)c(=O)c(C(=O)O)cn4C3CC3)[C@H](C)O2)[C@H](C)[C@@H](O[C@@H]2O[C@H](C)C[C@H](N(C)C)[C@H]2O)[C@](C)(O)C[C@@H](C)CN(C)[C@H](C)[C@H]2OC(=O)O[C@@]21C | 0.5 µg/mL (≈ 0.452 µM) | 4 µg/mL (≈ 3.62 µM) | 4 µg/mL (≈ 3.62 µM) | ≥ 64 µg/mL | 64 µg/mL (≈ 57.8 µM) | 4 µg/mL (≈ 3.62 µM) | ≤ 0.125 µg/mL | 4 µg/mL (≈ 3.62 µM) | 8 µg/mL (≈ 7.23 µM) | 0.25 µg/mL (≈ 0.226 µM) | ≤ 0.125 µg/mL | > 64 µg/mL | 64 µg/mL (≈ 57.8 µM) | 0.25 µg/mL (≈ 0.226 µM) |
| CC[C@H]1OC(=O)[C@H](C)[C@@H](O[C@H]2C[C@@](C)(OC)[C@@H](OCCCC(=O)NCCOCCNc3cc4c(=O)c(C(=O)O)cn(C5CC5)c4cc3Cl)[C@H](C)O2)[C@H](C)[C@@H](O[C@@H]2O[C@H](C)C[C@H](N(C)C)[C@H]2O)[C@](C)(O)C[C@@H](C)CN(C)[C@H](C)[C@@H](O)[C@]1(C)O | 4 µg/mL (≈ 3.38 µM) | 1 µg/mL (≈ 0.845 µM) | 2 µg/mL (≈ 1.69 µM) | ≥ 64 µg/mL | 4 µg/mL (≈ 3.38 µM) | 4 µg/mL (≈ 3.38 µM) | ≤ 0.125 µg/mL | 8 µg/mL (≈ 6.76 µM) | 2 µg/mL (≈ 1.69 µM) | – | ≤ 0.125 µg/mL | 64 µg/mL (≈ 54.1 µM) | 64 µg/mL (≈ 54.1 µM) | 0.25 µg/mL (≈ 0.211 µM) |
| CC[C@H]1OC(=O)[C@H](C)[C@@H](O[C@H]2C[C@@](C)(OC)[C@@H](OCCCC(=O)NCCOCCNc3cc4c(cc3F)c(=O)c(C(=O)O)cn4C3CC3)[C@H](C)O2)[C@H](C)[C@@H](O[C@@H]2O[C@H](C)C[C@H](N(C)C)[C@H]2O)[C@](C)(O)C[C@@H](C)CN(C)[C@H](C)[C@@H](O)[C@]1(C)O | 8 µg/mL (≈ 6.86 µM) | 2 µg/mL (≈ 1.71 µM) | 16 µg/mL (≈ 13.7 µM) | ≥ 64 µg/mL | 8 µg/mL (≈ 6.86 µM) | 16 µg/mL (≈ 13.7 µM) | 0.5 µg/mL (≈ 0.429 µM) | 32 µg/mL (≈ 27.4 µM) | 4 µg/mL (≈ 3.43 µM) | 0.25 µg/mL (≈ 0.214 µM) | 0.25 µg/mL (≈ 0.214 µM) | 64 µg/mL (≈ 54.9 µM) | 64 µg/mL (≈ 54.9 µM) | 0.25 µg/mL (≈ 0.214 µM) |
| CC[C@H]1OC(=O)[C@H](C)[C@@H](O[C@H]2C[C@@](C)(OC)[C@@H](OCCNCCNc3cc4c(=O)c(C(=O)O)cn(C5CC5)c4cc3Cl)[C@H](C)O2)[C@H](C)[C@@H](O[C@@H]2O[C@H](C)C[C@H](N(C)C)[C@H]2O)[C@](C)(O)C[C@@H](C)CN(C)[C@H](C)[C@H]2OC(=O)O[C@@]21C | 0.25 µg/mL (≈ 0.223 µM) | 0.5 µg/mL (≈ 0.445 µM) | 2 µg/mL (≈ 1.78 µM) | ≥ 64 µg/mL | 64 µg/mL (≈ 57 µM) | 2 µg/mL (≈ 1.78 µM) | ≤ 0.125 µg/mL | 4 µg/mL (≈ 3.56 µM) | 2 µg/mL (≈ 1.78 µM) | 0.5 µg/mL (≈ 0.445 µM) | ≤ 0.125 µg/mL | > 64 µg/mL | 64 µg/mL (≈ 57 µM) | – |
